Screening results deposited in PubChem by several laboratories.
CHOP inhibitor: blocks CHOP induction under ER stress; CHO-K1 CHOP-promoter luciferase, tunicamycin-induced, 15-18 h; inhibition, % at 10 µM; 220,000 compounds, 3.8% hits;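 active = compounds that reduced the stress-induced luciferase reporter signal by more than about 70% of percent inhibition, limit read from the data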;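 also: 0% = tunicamycin plus vehicle and 100% = wells without tunicamycin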
XBP1 UPR activ: activators of adaptive arm of unfolded protein response (XBP1); 330,000 compounds, 0.33% hits; activation, % at 20 µM; CHO-XBP1 luciferase reporter, IRE1-XBP1 UPR activation, luminescence; percent of tunicamycin response, DMSO as zero;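 active = versus positive control, 20 µM dose yields 30% or more activation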;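 also: 100% = tunicamycin at 10 µg/mL and 0% = DMSO only wells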
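Material – CHO cell line with stable XBP1 luciferase reporter · Buffer or medium – F12 plus 10% FBS · Compound – single point, 20 µM final compound, 1% DMSO · Schedule – 16-18 h cell attachment at 37 °C, then 6 h compound exposure · Signal – Steady-Glo luminescence read · Benchmarks – high control tunicamycin 10 µg/mL final, low control DMSO vehicle only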
UPR CHOP act: activators of apoptotic arm of unfolded protein response (CHOP) | CHO-CHOP luciferase reporter, UPR activation, luminescence; percent of tunicamycin response over DMSO baseline | activation, % at 10 µM | 330,000 compounds, 0.34% hits;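 active = at 10 µM dose, activation of 40% or more, normalized to positive control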;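 also: 100% = tunicamycin at 10 µg/mL and 0% = DMSO alone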
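assay system = CHO CHOP reporter cells | amount = 500 CHO-CHOP cells per well | buffer or medium = F12 with 10% FBS | incubation = 16-18 h cell attachment, then 6 h compound exposure, 37 °C | detection = luminescence read with Steady-Glo | read-out = percent activation relative to tunicamycin control | controls = tunicamycin high control, DMSO low control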
PvdQ acylase: blocks Pseudomonas aeruginosa PvdQ acylase activity; purified PvdQ acylase, fluorescence plate reader; inhibition, % at 10 µM; 340,000 compounds, 0.063% hits; in the data active = inhibition above about 30%, passing the limit was not always enough;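 also: 0% = vehicle neutral wells and 100% = reference inhibitor wells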
Numbers without * were called inactive; nt = not tested or not shown. This excerpt belongs to a sample that is enriched for hits.

SMILES | CHOP inhibitor | XBP1 UPR activ | UPR CHOP act | PvdQ acylase
CN(C)c1ccc(/C=N/NC(=O)CN2CCN(c3ccc(F)cc3)CC2)cc1 | 82* | 2 | 4 | nt
CSc1ccccc1NC(=O)COc1ccc(Cl)cc1C | 83* | 4 | 3 | -4
COc1ccc2c(c1OC)C(=O)OC2Nc1nc(-c2cc3cc(Br)ccc3oc2=O)cs1 (stereo not given) | 71* | 0 | 5 | -6
CC(=O)C1=C(O)C(=O)N(c2ccc(C)cc2)C1c1ccc([N+](=O)[O-])cc1 (stereo not given) | 19 | 0 | 1 | -7
CCN(CC(O)CON=C1c2ccccc2-c2ccccc21)S(=O)(=O)c1ccc(C)cc1 (stereo not given) | 61 | 3 | 0 | -5
Cc1ccc(NC(=O)CSc2nnc(CNC(=O)C34CC5CC(CC(C5)C3)C4)n2-c2ccc(F)cc2)cc1 | 79* | -2 | 2 | -14
Cc1nc(N2CCCCC2)c2c(C)c(C(=O)Nc3cccc(C(F)(F)F)c3)sc2n1 | 35 | -3 | -2 | -14
COc1nc(N(C)S(=O)(=O)c2ccc(C)cc2)nc(C)c1Cl | 83* | 1 | 11 | 1
CC(C)Cn1c(=O)c(C(=O)Nc2ccccc2S(N)(=O)=O)c(O)c2ccccc21 | 73* | 8 | 0 | -3
Cc1ccc(-c2nnc(N3CCC(C)CC3)c3ccccc23)cc1C | 90* | 7 | 2 | 3
Cc1nnc(SCCN2CCOCC2)c2nn(-c3ccccc3F)c(C)c12 | 41 | nt | nt | -9
Cc1ccc(-c2noc(CSc3nnc(Cc4ccccc4)n3-c3ccc(Cl)cc3)n2)cc1 | 81* | -4 | 1 | 2
Cc1ccc(NC(=O)CCC(=O)OCc2ccc(Br)cc2)cc1 | 52 | -1 | 2 | -13
CCc1cccc(NC(=O)CCS(=O)(=O)c2cccc3nonc23)c1 | 83* | 0 | -1 | 3
COCCN1C(=O)c2cc(C(=O)Nc3cccc(F)c3)ccc2C1Nc1cccc(F)c1 (stereo not given) | 90* | 1 | 1 | -7
N#Cc1nc(COc2ccccc2F)oc1NCCc1ccccc1 | 80* | 0 | 3 | -3
CN(CC(=O)Nc1nc2ccccc2s1)S(=O)(=O)c1ccc(Cl)cc1 | 84* | -1 | 1 | -10
O=C(NCC(c1ccco1)N1CCc2ccccc2C1)C(=O)Nc1ccccc1 (stereo not given) | nt | -3 | -1 | 1
Cn1cnnc1SCC(=O)NN(c1ccccc1)c1ccccc1 | 3 | 3 | 0 | -8
Cc1cc(NS(=O)(=O)c2ccc(NC(=O)c3cc4cc(Br)ccc4oc3=O)cc2)no1 | 91* | -2 | -1 | -7
O=C(Nc1ccc(F)cc1)c1nc[nH]c1C(=O)Nc1ccc([N+](=O)[O-])cc1 | -39 | 14 | 8 | 0
N#Cc1c(-c2ccc(F)cc2)cc(-c2cccnc2)nc1N | 88* | 5 | 0 | 3
Cc1sc2nc(CSc3nc4ccccc4s3)[nH]c(=O)c2c1C | 77* | 1 | -1 | nt
Cc1ccc(Cl)cc1N1CCN(C(=O)c2cc3c(=O)[nH]c4ccccc4c3n2C)CC1 | 94* | 7 | 5 | -11
O=[N+]([O-])c1cc(C(F)(F)F)ccc1Oc1cccnc1[N+](=O)[O-] | 20 | 1 | 0 | -3
SMILES | CHOP inhibitor | XBP1 UPR activ | UPR CHOP act | PvdQ acylase
CCOC(=O)c1c(C)[nH]c(C(C)=NNC(=O)Cn2nc(C)cc2C)c1C | nt | 0 | 2 | -11
O=C(O)c1ccc(N/N=C/c2ccc(OC(=O)c3cccc(Cl)c3)cc2)cc1 | 79* | -6 | -8 | 1
O=C(Nc1ccc(F)cc1F)C1CCN(S(=O)(=O)c2cccnc2)CC1 | nt | -3 | 0 | -1
O=C(c1ccccc1)N1CCN(C(=O)C2CC2)CC1 | nt | 0 | 3 | -3
O=C(Nc1ccncc1)C1CCN(S(=O)(=O)c2ccc(Cl)cc2)CC1 | nt | -2 | 1 | -3
CCn1c2ccccc2c2cc(NC(=O)c3ccccc3[N+](=O)[O-])ccc21 | -3 | 1 | 0 | -10
CCC(=O)OCC(=O)[C@@]1(OC(=O)CC)[C@@H](C)C[C@H]2[C@@H]3CCC4=CC(=O)C=C[C@]4(C)[C@@]3(Cl)[C@@H](O)C[C@@]21C | nt | -6 | 2 | 7
C=C(C)C1CCC2(C(=O)O)CCC3(C)C(CCC4C5(C)C(C=O)C(O)C(C)(C)C5CCC43C)C12 (stereo not given) | 85* | 2 | 0 | -15
Cc1c(Cl)cccc1NC(=S)/C(=C(\[O-])c1ccc(Cl)s1)[n+]1ccccc1 | 4 | 0 | 3 | 14
CC(C)c1ccc(OCc2nc(-c3ccccn3)no2)c(Br)c1 | 71* | -2 | 1 | 6
COc1cc(/C=C/C(=O)OCC(=O)NCc2ccccc2OC)ccc1O | nt | -4 | 0 | 12
c1ccc(-c2nnc(NC3=NCCC3)o2)cc1 | 6 | -5 | -2 | 11
